Experimental findings from ChEMBL document CHEMBL1127039, “Nonpeptide angiotensin II antagonists derived from 4H-1,2,4-triazoles and 3H-imidazo[1,2-b][1,2,4]triazoles” (J Med Chem, 1993) are described below.

In this assay the target is T1, Type-1 angiotensin II receptor (Oryctolagus cuniculus, UniProt P34976).
T1 sequence (P34976 whole entry): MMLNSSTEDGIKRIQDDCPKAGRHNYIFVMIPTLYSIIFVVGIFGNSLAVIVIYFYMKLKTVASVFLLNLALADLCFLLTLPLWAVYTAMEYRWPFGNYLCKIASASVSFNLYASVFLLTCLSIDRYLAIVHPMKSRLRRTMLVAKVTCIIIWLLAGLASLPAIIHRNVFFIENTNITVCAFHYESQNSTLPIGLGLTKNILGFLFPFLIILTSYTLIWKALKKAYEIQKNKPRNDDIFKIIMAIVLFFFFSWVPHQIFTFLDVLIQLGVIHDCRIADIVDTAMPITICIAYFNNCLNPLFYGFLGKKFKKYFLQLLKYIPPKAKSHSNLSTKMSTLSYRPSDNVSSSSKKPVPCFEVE
The assay can be described thus: Displacement of [125I]-Sar1-Ile8-A II at the rabbit aorta angiotensin II receptor, type 1. In kind it is tissue-based. The essentials:
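Rabbit aorta membranes in 50 mM Tris-HCl pH 7.4, 5 mM MgCl2, 0.2 mg/mL bacitracin; 0.2% BSA only in original version. Nonspecific binding with 1 μM unlabeled Sar1Ile8-AII. Filtration, gamma counting. Duplicate tubes, five concentrations; IC50 from nonlinear regression of displacement curves, sometimes averaged over separate assays.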
On the technique in general: In a radioligand displacement assay an active substance lowers the binding of a labelled ligand.

The IC50 is the concentration that inhibits the measured activity by half. In the case of `CCCCc1nnc(-c2ccco2)n1Cc1ccc(NC(=O)c2ccccc2C(=O)O)cc1`, the half-inhibitory concentration (IC50) stood at 1000 nM.

The molecule `CCSc1nnc(Cc2ccccc2)n1Cc1ccc(NC(=O)c2ccccc2C(=O)O)cc1` yielded an IC50 of 1000 nM.

`CCCCc1nnc(SCc2ccccc2C(=O)OC)n1Cc1ccc(-c2ccccc2-c2nnn[nH]2)cc1` gave an IC50 of 90 nM.

Molecule `CCCCc1nnc(SCC(=O)c2ccccc2)n1Cc1ccc(NC(=O)c2ccccc2C(=O)O)cc1` had an IC50 of 190 nM.

Turning to `CCCCc1nnc(OCCc2ccccc2)n1Cc1ccc(-c2ccccc2-c2nnn[nH]2)cc1`, the IC50 was found to be 63 nM.

Molecule `CCCCc1nnc(SCc2ccccc2Cl)n1Cc1ccc(NC(=O)c2ccccc2C(=O)O)cc1` gave an IC50 of 30 nM.

On to `CCCCc1nn2cc(CC)nc2n1Cc1ccc(-c2ccccc2-c2nn[nH]n2)cc1`, for which the IC50 turned out to be 55 nM.

`CCCCc1nn2c(-c3ccccc3)cnc2n1Cc1ccc(-c2ccccc2-c2nn[nH]n2)cc1` gave an IC50 of 220 nM.

In the case of `CCCCc1nnc(SC(CC)C(=O)OC)n1Cc1ccc(NC(=O)c2ccccc2C(=O)O)cc1` (configuration not stated), the IC50 was determined as 300 nM. The IC50 values of the last two molecules are within 1.5-fold of each other.

Regarding `CCCSc1nnc(CSc2ccccc2)n1Cc1ccc(NC(=O)c2ccccc2C(=O)O)cc1`, the IC50 came out at 1200 nM. This IC50 is about 4-fold higher than that of the molecule before.

`CCCCc1nnc(SCc2cccc(OC)c2)n1Cc1ccc(NC(=O)c2ccccc2C(=O)O)cc1`: the IC50 came to 21 nM.

For the molecule `CCCCc1nnc(SCc2cccc(C(=O)OC)c2)n1Cc1ccc(NC(=O)c2ccccc2C(=O)O)cc1`, the IC50 is 30 nM.

In the case of `CCCCc1nnc(SCc2ccc3ccccc3c2)n1Cc1ccc(NC(=O)c2ccccc2C(=O)O)cc1`, the IC50 stood at 49 nM.

`CCCCc1nnc(SCc2ccc(OC)cc2)n1Cc1ccc(-c2ccccc2-c2nnn[nH]2)cc1` had an IC50 of 31 nM. This IC50 is about 1.6-fold lower than that of the molecule before.

Molecule `CCCCc1nnc(SCc2ccc(Cl)cc2)n1Cc1ccc(NC(=O)c2ccccc2C(=O)O)cc1` had an IC50 of 6.8 nM.

`CCCCc1nnc(Sc2ccccc2)n1Cc1ccc(NC(=O)c2ccccc2C(=O)O)cc1` came in with an IC50 of 60 nM. This IC50 lies about 8.8-fold higher than the previous one.

In turn, `CCCCc1nnc(C(=O)NCc2ccccc2)n1Cc1ccc(-c2ccccc2-c2nnn[nH]2)cc1` returned an IC50 of 57 nM.

Turning to `CCCCc1nnc(SCc2ccccc2[N+](=O)[O-])n1Cc1ccc(-c2ccccc2-c2nnn[nH]2)cc1`, the IC50 was determined as 130 nM.

As for `CCCSc1nnc(Cc2ccccc2)n1Cc1ccc(NC(=O)c2ccccc2C(=O)O)cc1`, the half-maximal inhibitory concentration (IC50) turned out to be 380 nM.

On to `CCCCc1nnc(SCCc2ccccc2)n1Cc1ccc(NC(=O)c2ccccc2C(=O)O)cc1`, for which the IC50 is 70 nM.

On to `CCCCc1nnc([S+]([O-])Cc2ccccc2C(=O)O)n1Cc1ccc(-c2ccccc2-c2nnn[nH]2)cc1` (configuration not stated), for which the IC50 was 10 nM.

For `CCCCc1nnc(SCC(=O)NC)n1Cc1ccc(NC(=O)c2ccccc2C(=O)O)cc1`, the IC50 is 720 nM.

In turn, `CCCCc1nn2c(C)c(-c3ccccc3)nc2n1Cc1ccc(-c2ccccc2-c2nnn[nH]2)cc1` displayed an IC50 of 13 nM.

Regarding `CCCCc1nnc(SCc2ccccc2C#N)n1Cc1ccc(NC(=O)c2ccccc2C(=O)O)cc1`, the IC50 is 60 nM.

Consider `CCCCc1nnc(Sc2ccccc2)n1Cc1ccc(-c2ccccc2-c2nn[nH]n2)cc1`, for which the IC50 was 100 nM.

As to `CCCCc1nnc(SCc2ccc(C(=O)O)cc2)n1Cc1ccc(-c2ccccc2-c2nnn[nH]2)cc1`, the IC50 was found to be 24 nM.

Regarding `CCSc1nnc(COC)n1Cc1ccc(NC(=O)c2ccccc2C(=O)O)cc1`, the IC50 was found to be 5200 nM. Against the preceding molecule, the IC50 is about 220-fold higher.

As to `CCCCc1nc(Cl)c(CO)n1Cc1ccc(-c2ccccc2C(=O)O)cc1`, the IC50 was 230 nM.

As to `CCCCc1nnc(OCc2ccccc2)n1Cc1ccc(-c2ccccc2-c2nn[nH]n2)cc1`, the IC50 was determined as 370 nM. This IC50 lies about 1.6-fold higher than the previous one.

With `CCCCc1nc2ccccc2n1Cc1ccc(-c2ccccc2-c2nn[nH]n2)cc1`, the IC50 was 96 nM.

`CCCCc1nnc(SCC(C)C)n1Cc1ccc(-c2ccccc2-c2nn[nH]n2)cc1`: the IC50 amounted to 72 nM.

`CCCCc1nnc(-c2cccnc2)n1Cc1ccc(NC(=O)c2ccccc2C(=O)O)cc1` had an IC50 of 1700 nM.

In turn, `CCCCc1nnc(SC)n1Cc1ccc(-c2ccccc2-c2nnn[nH]2)cc1` came in with an IC50 of 310 nM.

For `CCSc1nnc(-c2ccccc2)n1Cc1ccc(NC(=O)c2ccccc2C(=O)O)cc1`, the IC50 came to 1900 nM. This IC50 lies about 6.1-fold higher than the previous one.

For the molecule `CCCCc1nnc(S(C)(=O)=O)n1Cc1ccc(-c2ccccc2-c2nn[nH]n2)cc1`, the IC50 was determined as 400 nM.

In turn, `CCCCc1nnc(S)n1Cc1ccc(-c2ccccc2C(=O)O)cc1` had an IC50 of 860 nM.

Molecule `CCCc1nnc(SCc2ccc(Cl)cc2)n1Cc1ccc(-c2ccccc2-c2nn[nH]n2)cc1` showed an IC50 of 98 nM.

As to `CCCCc1nnc(NCc2ccc(Cl)cc2)n1Cc1ccc(-c2ccccc2-c2nn[nH]n2)cc1`, the IC50 is 140 nM.

In turn, `CCCCc1nnc(SCc2ccc(C(F)(F)F)cc2)n1Cc1ccc(NC(=O)c2ccccc2C(=O)O)cc1` yielded an IC50 of 42 nM.

On to `CCCCc1nnc(SCc2ccccc2C)n1Cc1ccc(-c2ccccc2-c2nn[nH]n2)cc1`, for which the IC50 came out at 17 nM.

The molecule `CCCCc1nn2c(-c3ccccc3)c(C)nc2n1Cc1ccc(-c2ccccc2-c2nnn[nH]2)cc1` yielded an IC50 of 170 nM.

Consider `CCCSc1nnc(CCCc2ccccc2)n1Cc1ccc(NC(=O)c2ccccc2C(=O)O)cc1`, for which the IC50 came out at 320 nM.

In the case of `CCCCc1nnc(SCC2CCCCC2)n1Cc1ccc(-c2ccccc2-c2nn[nH]n2)cc1`, the IC50 came to 36 nM.

`CCCCc1nnc(SCc2ccccc2Cl)n1Cc1ccc(-c2ccccc2-c2nnn[nH]2)cc1` gave a half-maximal inhibitory concentration (IC50) of 110 nM. This IC50 is about 3.1-fold higher than that of the molecule before.

`CCCCc1nnc(-c2ccccc2)n1Cc1ccc(NC(=O)c2ccccc2C(=O)O)cc1` gave an IC50 of 930 nM.

In the case of `CCCCc1nnc(SCc2cccc(C)c2)n1Cc1ccc(NC(=O)c2ccccc2C(=O)O)cc1`, the IC50 was 32 nM. This IC50 lies about 29-fold lower than the previous one.

`CCCCc1nnc([S+]([O-])Cc2ccc(OC)cc2)n1Cc1ccc(NC(=O)c2ccccc2-c2nn[nH]n2)cc1` (configuration not stated) registered an IC50 of 28 nM.

As to `CCCCCc1nnc(SCc2ccc(Cl)cc2)n1Cc1ccc(-c2ccccc2-c2nn[nH]n2)cc1`, the IC50 worked out at 94 nM.

`CCCCc1nnc(SCCO)n1Cc1ccc(NC(=O)c2ccccc2C(=O)O)cc1` registered an IC50 of 480 nM. Compared with the last molecule, the IC50 is about 5.1-fold higher.

Consider `CCCCc1nc(Cl)c(CC(=O)OC)n1Cc1ccc(NC(=O)c2ccccc2C(=O)O)cc1`, for which the IC50 is 420 nM.

In the case of `CCCSc1nnc(C(F)(F)F)n1Cc1ccc(NC(=O)c2ccccc2C(=O)O)cc1`, the IC50 stood at 2100 nM.

Turning to `CCCSc1nnc(-c2ccccc2)n1Cc1ccc(NC(=O)c2ccccc2C(=O)O)cc1`, the IC50 turned out to be 1600 nM.

Regarding `CCCCc1nnc(SCc2cccc(OC)c2)n1Cc1ccc(-c2ccccc2-c2nn[nH]n2)cc1`, the IC50 amounted to 94 nM.

Molecule `CCCc1nnc(SCc2ccccc2)n1Cc1ccc(NC(=O)c2ccccc2C(=O)O)cc1` came in with an IC50 of 120 nM. This IC50 and that of the molecule before are within 1.5-fold of each other.

In turn, `CCCCc1nnc(SCc2cccc(C(=O)O)c2)n1Cc1ccc(NC(=O)c2ccccc2C(=O)O)cc1` had an IC50 of 15 nM.

Turning to `CCCCc1nnc([S+]([O-])Cc2ccc([N+](=O)[O-])cc2)n1Cc1ccc(-c2ccccc2-c2nnn[nH]2)cc1` (configuration not stated), the IC50 stood at 8.9 nM.

`CCSc1nnc(C(F)(F)F)n1Cc1ccc(NC(=O)c2ccccc2C(=O)O)cc1` gave an IC50 of 4800 nM.

In turn, `CCCCc1nnc(SCc2cccc(Cl)c2)n1Cc1ccc(NC(=O)c2ccccc2C(=O)O)cc1` yielded an IC50 of 26 nM.

In turn, `CCCCc1nnc(SCc2ccc(C(=O)OC)cc2)n1Cc1ccc(-c2ccccc2-c2nn[nH]n2)cc1` showed an IC50 of 120 nM.

On to `CCCCc1nn2cc(C)nc2n1Cc1ccc(-c2ccccc2-c2nnn[nH]2)cc1`, for which the IC50 turned out to be 55 nM.

The molecule `CCCCc1nn2c(C)c(C)nc2n1Cc1ccc(-c2ccccc2-c2nn[nH]n2)cc1` gave an IC50 of 7.8 nM.

`CCCCc1nnc(SCc2ccccc2CO)n1Cc1ccc(-c2ccccc2-c2nn[nH]n2)cc1` returned an IC50 of 36 nM.

Consider `CCCCc1nnc([S+]([O-])Cc2ccc(OC)cc2)n1Cc1ccc(-c2ccccc2-c2nnn[nH]2)cc1` (configuration not stated), for which the IC50 was found to be 50 nM. The IC50 values of the last two molecules are within 1.5-fold of each other.

As to `CCCCc1nnc(-c2ccncc2)n1Cc1ccc(NC(=O)c2ccccc2C(=O)O)cc1`, the IC50 was determined as 1400 nM.

For `CCCCc1nnc(SC(C(=O)OC)c2ccccc2)n1Cc1ccc(NC(=O)c2ccccc2C(=O)O)cc1` (configuration not stated), the IC50 came to 6.1 nM.

`CCCCc1nnc(SCCc2ccccc2)n1Cc1ccc(-c2ccccc2-c2nnn[nH]2)cc1`: the IC50 was found to be 35 nM.

Molecule `CCCCc1nnc([S+]([O-])Cc2ccc(OC)cc2)n1Cc1ccc(NC(=O)c2ccccc2C(=O)O)cc1` (configuration not stated) gave an IC50 of 7.4 nM. This IC50 is about 4.7-fold lower than that of the molecule before.

As for `CCCCc1nnc(SCc2ccccc2C(=O)OC)n1Cc1ccc(NC(=O)c2ccccc2C(=O)O)cc1`, the 50% inhibitory concentration (IC50) was 14 nM.

`CCCCc1nnc(SCC(=O)OC)n1Cc1ccc(NC(=O)c2ccccc2C(=O)O)cc1` displayed an IC50 of 330 nM.

Turning to `CCCCc1nnc(C(=O)N(C)c2ccccc2)n1Cc1ccc(-c2ccccc2-c2nnn[nH]2)cc1`, the IC50 was found to be 350 nM.

Turning to `CCCCc1nnc(NCc2ccc(OC)cc2)n1Cc1ccc(-c2ccccc2-c2nnn[nH]2)cc1`, the IC50 is 780 nM.

Consider `CCCCc1nnc(SC(C(=O)O)c2ccccc2)n1Cc1ccc(NC(=O)c2ccccc2C(=O)O)cc1` (configuration not stated), for which the IC50 was found to be 20 nM.
